Assay [1] has as its system Canis familiaris. The assay can be described thus: Antisecretory activity in Beagle dog assessed as inhibition of histamine-stimulated gastric acid secretion at 40 mg/kg, po administered 1 hr prior to histamine challenge measured every 30 mins for 90 mins relative to placebo control. Format: functional, organism-based. Also noted: dose 40 mg/kg. Particulars: Canis lupus familiaris, Stomach. In outline:
(§1)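 Conscious female beagles (7–10 kg) with a chronic gastric fistula received compound through the gastric cannula, called oral. Gastric output was collected over three 30-min periods (90 min) after the stimulant. Titratable acid in an aliquot was titrated to pH 7 with 0.01 N NaOH using a glass-calomel electrode. The value is the maximal % drop in acid concentration against a placebo trial in the same dog, with SE where more than two animals.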

Assay [2] concerns the target Histamine H2 receptor (Rattus norvegicus) (UniProt P25102). The assay is described as follows: Antagonist activity at histamine H2 receptor in Charles River rat assessed as inhibition of histamine-mediated electrically stimulated uterine contraction at 20 ug/mL relative to histamine-treated placebo. In outline: (§2)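 Uteri taken from female rats (150–200 g) primed with diethylstilbesterol (0.16 mg/rat) 16–20 h before sacrifice. Single horns were held in McEwen's solution at 34 °C under 95% O2–5% CO2. They were stimulated electrically every 50 s for 10 s with maximal current and 60 Hz trains of 1-ms pulses, and the block of the histamine response was scored. Footnote cutoff: under 30% reduction with test compound at 20 µg/mL.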

The subject of assay [3] is Canis familiaris. The assay is described as follows: Antisecretory activity in Beagle dog assessed as inhibition of gastrin tetrapeptide-stimulated gastric acid secretion at 20 mg/kg, po administered 1 hr prior to gastrin tetrapeptide challenge measured every 30 mins for 90 mins relative to placebo control. It counts as functional. Particulars: Canis lupus familiaris, Stomach. Put shortly: as §1

In assay [4] the target is Histamine H2 receptor (Rattus norvegicus, UniProt P25102). The assay is described as follows: Antagonist activity at histamine H2 receptor in Charles River rat assessed as inhibition of histamine-mediated electrically stimulated uterine contraction. Put shortly: as §2
Assay [5] has as its target Histamine H2 receptor (Cavia porcellus) (UniProt P47747). The assay can be described thus: Antagonist activity at histamine H2 receptor in Hartley guinea pig atrium assessed as ratio of histamine concentration required in control to that required in presence of compound to increase atrium rate by 50 beats/min at 10 ug/mL. Particulars: Cardiac atrium. In outline:
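Spontaneously beating Hartley guinea pig atria were dissected free of other myocardium and held in McEwen's solution on a transducer. Rate was counted from the tracing. Histamine was given at increasing concentrations (0.05–3.2 µg/mL) with placebo or with inhibitor at 10 µg/mL. The value is the ratio of histamine concentration needed to raise rate by 50 beats/min in the placebo trial to that needed with compound.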

The subject of assay [6] is Canis familiaris. The assay can be described thus: Antisecretory activity in Beagle dog assessed as inhibition of histamine-stimulated gastric acid secretion at 20 mg/kg, po administered 1 hr prior to histamine challenge measured every 30 mins for 90 mins relative to placebo control. It counts as functional. Particulars: Canis lupus familiaris, Stomach. Put shortly: as §1

The subject of assay [7] is Canis familiaris. The assay is described as follows: Antisecretory activity in Beagle dog assessed as inhibition of gastrin tetrapeptide-stimulated gastric acid secretion at 40 mg/kg, po administered 1 hr prior to gastrin tetrapeptide challenge measured every 30 mins for 90 mins relative to placebo control. Also noted: dose 40 mg/kg. Particulars: Canis lupus familiaris, Stomach. Format: functional, organism-based. In outline: as §1

Active and inactive are the calls of the source.

Chain of Histamine H2 receptor (Rattus norvegicus) (P25102 whole entry): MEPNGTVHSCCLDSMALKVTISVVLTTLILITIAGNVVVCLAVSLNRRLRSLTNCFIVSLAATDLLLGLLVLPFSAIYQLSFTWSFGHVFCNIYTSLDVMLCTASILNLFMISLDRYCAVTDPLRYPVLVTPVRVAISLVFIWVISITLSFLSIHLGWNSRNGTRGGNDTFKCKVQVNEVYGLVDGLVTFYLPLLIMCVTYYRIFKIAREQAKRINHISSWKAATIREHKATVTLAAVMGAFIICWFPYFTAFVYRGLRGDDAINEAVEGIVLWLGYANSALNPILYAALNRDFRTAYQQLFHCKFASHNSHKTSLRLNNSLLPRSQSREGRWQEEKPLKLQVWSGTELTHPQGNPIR
Chain of Histamine H2 receptor (P25102 whole entry): as above
Chain of Histamine H2 receptor (Cavia porcellus) (P47747 whole entry): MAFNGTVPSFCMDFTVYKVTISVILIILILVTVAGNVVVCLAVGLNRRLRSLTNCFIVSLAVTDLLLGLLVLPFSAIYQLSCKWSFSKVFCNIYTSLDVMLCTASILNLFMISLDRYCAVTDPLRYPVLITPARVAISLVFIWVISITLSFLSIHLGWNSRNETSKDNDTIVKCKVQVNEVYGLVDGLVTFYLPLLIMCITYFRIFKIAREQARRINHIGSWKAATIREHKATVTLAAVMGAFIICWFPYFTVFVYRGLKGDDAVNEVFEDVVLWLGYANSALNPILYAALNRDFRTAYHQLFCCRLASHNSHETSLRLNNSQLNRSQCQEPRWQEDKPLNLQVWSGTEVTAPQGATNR

As usually defined, the inhibition is how much of the control response was suppressed. For orientation: inhibition in vivo means the drop in the measured response relative to a control, in per cent. `Cc1cnc2c(ccc(=O)n2CCN(C)C)c1`: the inhibition result in assay [1] was “inactive”. Besides, the inhibition in assay [2] was below 30%. In addition, the inhibition in vivo at 20 mg/kg in assay [3] was found to be 58%.

In general, EC50 refers to the concentration that produces a half-maximal response. On to `Cc1cc(C)c2ccc(=O)n(CC(C)(C)N(C)C)c2n1`, for which, in assay [1], the inhibition entry is “inactive”. In assay [4], the EC50 is 38 µM. Besides, the inhibition in vivo at 20 mg/kg in assay [3] was determined as 38%.

With `C/N=C(\S)NCCSCc1[nH]cnc1C` [METIAMIDE], the EC50 in assay [4] was 1.15 µM.

Regarding `Cc1cc(C)c2ccc(=O)n(CCN)c2n1`, the inhibition result in assay [1] was “inactive”. Further, the EC50 in assay [4] was 156 µM. For the same molecule, the inhibition in vivo at 20 mg/kg in assay [3] was below 25%.

On to `CNC(=S)NCCSCc1[nH]cnc1C` [METIAMIDE], for which the Ratio in assay [5] was 0.003. Also, the inhibition in vivo at 20 mg/kg in assay [6] came out at 46%; in assay [3] it was 76%.

With `Cc1cc(C)c2ccc(=O)n(CCN3C(C)(C)CCCC3(C)C)c2n1`, the inhibition entry in assay [1] was “inactive”. The inhibition in assay [2] was below 30%. For the same molecule, in assay [3], the inhibition in vivo at 20 mg/kg is below 25%.

On to `CC(C)Cc1ccc2ccc(=O)n(CCN(C)C)c2n1`, for which the inhibition entry in assay [1] is “inactive”. The Ratio in assay [5] came out at 0.21. Moreover, the EC50 in assay [4] was 0.585 µM. In addition, the inhibition in vivo at 20 mg/kg in assay [3] is below 25%.

In the case of `Cc1cc(C)c2c(n1)N(CCN(C)C)CCC2`, the inhibition result in assay [1] and in assay [7] was “inactive” throughout. Besides, in assay [4], the EC50 is 4.33 µM.

On to `CC(C)N(CCn1c(=O)ccc2cccnc21)C(C)C`, for which the inhibition entry in assay [1] is “inactive”. In assay [4], the EC50 is 76.5 µM. For the same molecule, the inhibition in vivo at 20 mg/kg in assay [3] turned out to be 51%.

Take `Cc1cc(C)c2ccc(=O)n(CC[N+](C)(C)C)c2n1`: the inhibition result in assay [1] is “inactive”. In assay [2], the inhibition was below 30%. In addition, the inhibition in vivo at 20 mg/kg in assay [3] is below 25%.

For `CCCCN(CCCC)CCn1c(=O)ccc2c(C)cc(C)nc21`, the inhibition entry in assay [1] was “inactive”. Moreover, the concentration for a half-maximal effect (EC50) in assay [4] is 5.46 µM. In assay [3], the inhibition in vivo at 20 mg/kg stood at 33%.

Turning to `Cc1cc(C)c2ccc(=O)n(CCN3CCCCC3)c2n1`, the inhibition result in assay [1] is “inactive”. Further, in assay [4], the EC50 is 10.7 µM. Moreover, the inhibition in vivo at 20 mg/kg in assay [3] came out at 40%.

For the molecule `CN(C)CCn1c(=O)ccc2c(C(F)(F)F)cc(C(F)(F)F)nc21`, in assay [1], the inhibition entry is “inactive”. The inhibition in assay [2] is below 30%. In addition, in assay [3], the inhibition in vivo at 20 mg/kg was determined as 32%.

Turning to `Cc1cc(C(F)(F)F)c2ccc(=O)n(CCN(C)C)c2n1`, the inhibition result in assay [1] is “inactive”. The inhibition in assay [2] is below 30%. The inhibition in vivo at 20 mg/kg in assay [3] is 52%.

With `Cc1ccc2ccc(=O)n(CCN(C)C)c2n1`, the inhibition entry in assay [1] is “inactive”. In assay [4], the EC50 is 9.43 µM. The inhibition in vivo at 20 mg/kg in assay [3] was below 25%.

Regarding `CNCCn1c(=O)ccc2c(C)cc(C)nc21`, in assay [1], the inhibition entry was “inactive”. Further, in assay [4], the EC50 was 91.2 µM. The inhibition in vivo at 20 mg/kg in assay [3] was below 25%.

Turning to `Cc1cc(C)c2ccc(=O)n(CCN(C(C)C)C(C)C)c2n1`, the inhibition entry in assay [1] is “inactive”. For the same molecule, in assay [5], the Ratio was determined as 0.011. The EC50 in assay [4] was 4.78 µM. In assay [3], the inhibition in vivo at 20 mg/kg amounted to 57%.

Take `Cc1cc(C)c2ccc(=O)n(CCCCN(C)C)c2n1`: the inhibition result in assay [1] was “inactive”. Besides, the inhibition in assay [2] was below 30%. Moreover, in assay [3], the inhibition in vivo at 20 mg/kg is below 25%.

For the molecule `Cc1cc(C(F)(F)F)nc2c1ccc(=O)n2CCN(C)C`, the inhibition entry in assay [1] was “inactive”. In addition, the EC50 in assay [4] was 5.35 µM. The inhibition in vivo at 20 mg/kg in assay [3] was 34%.

Turning to `Cc1ccnc2c1ccc(=O)n2CCN(C)C`, the inhibition result in assay [1] is “inactive”. The inhibition in assay [2] is below 30%. Also, the inhibition in vivo at 20 mg/kg in assay [3] was 58%.

Turning to `Cc1cc(Cl)nc2c1ccc(=O)n2CCN(C)C`, the inhibition result in assay [1] was “inactive”. Further, the EC50 in assay [4] is 34.7 µM. Besides, the inhibition in vivo at 20 mg/kg in assay [3] is below 25%.

With `CCN(CC)CCn1c(=O)ccc2c(C)cc(C)nc21`, the inhibition entry in assay [1] was “inactive”. In assay [4], the EC50 was 4.1 µM. The inhibition in vivo at 20 mg/kg in assay [3] is below 25%.

As to `CCc1cc(CC)c2ccc(=O)n(CCN(C)C)c2n1`, the inhibition result in assay [1] was “inactive”. Moreover, the EC50 in assay [4] was 19 µM. Besides, in assay [3], the inhibition in vivo at 20 mg/kg was below 25%.

On to `Cc1cc(C)c2ccc(=S)n(CCN(C)C)c2n1`, for which, in assay [1], the inhibition entry was “inactive”. Further, the 50% effective concentration (EC50) in assay [4] is 14 µM. The inhibition in vivo at 20 mg/kg in assay [3] was 41%.

Regarding `COc1cc(C)c2ccc(=O)n(CCN(C)C)c2n1`, the inhibition entry in assay [1] was “inactive”. Besides, the EC50 in assay [4] was 26.8 µM. The inhibition in vivo at 20 mg/kg in assay [3] was determined as 27%.

For the molecule `Cc1nc2c(ccc(=O)n2CCN(C)C)c(C)c1C`, the inhibition result in assay [1] is “inactive”. Further, the EC50 in assay [4] is 48.2 µM. Further, the inhibition in vivo at 20 mg/kg in assay [3] was found to be 61%.

Consider `CN(C)CCn1c(=O)ccc2cccnc21`, for which the inhibition result in assay [1] is “inactive”. Further, the Ratio in assay [5] was 0.54. Moreover, the inhibition in assay [2] is below 30%. Further, the inhibition in vivo at 20 mg/kg in assay [3] was found to be 59%.

Take `Cc1cc(C)c2c(n1)N(CCN(C)C)C(=O)CC2`: in assay [1], the inhibition result was “inactive”. For the same molecule, in assay [5], the Ratio stood at 0.013. The EC50 in assay [4] is 19.4 µM. Moreover, the inhibition in vivo at 20 mg/kg in assay [3] was below 25%.

As for `CCc1ccc2ccc(=O)n(CCN(C)C)c2n1`, the inhibition result in assay [1] is “inactive”. In addition, in assay [4], the EC50 was 3.22 µM. For the same molecule, in assay [3], the inhibition in vivo at 20 mg/kg is below 25%.

With `CCn1c(=O)ccc2c(C)cc(C)nc21`, in assay [1], the inhibition result was “inactive”. In addition, in assay [2], the inhibition was below 30%. The inhibition in vivo at 20 mg/kg in assay [3] is below 25%.

On to `Cc1cc(C)c2ccc(=O)n(CCN(C)C)c2n1`, for which, in assay [1], the inhibition result was “inactive”. In addition, the Ratio in assay [5] worked out at 0.18. Besides, the EC50 in assay [4] is 16 µM. For the same molecule, in assay [3], the inhibition in vivo at 20 mg/kg stood at 40%.

Consider `Cc1cc(C)c2ccc(=O)n(CCCN(C)C)c2n1`, for which, in assay [1], the inhibition entry was “inactive”. Moreover, the inhibition in assay [2] is below 30%. In addition, the inhibition in vivo at 20 mg/kg in assay [3] is 31%.

Take `Cc1cc(C)c2ccc(=O)n(CCN(C3CCCCC3)C3CCCCC3)c2n1`: the inhibition result in assay [1] is “inactive”. Moreover, the inhibition in assay [2] is below 30%. In addition, the inhibition in vivo at 20 mg/kg in assay [3] was below 25%.

`CC(C)c1ccc2ccc(=O)n(CCN(C)C)c2n1`: the inhibition entry in assay [1] is “inactive”. For the same molecule, the EC50 in assay [4] is 2.31 µM. In assay [3], the inhibition in vivo at 20 mg/kg was below 25%.

With `CN(C)CCn1c(=O)ccc2ccccc21`, in assay [1], the inhibition result was “inactive”. For the same molecule, the inhibition in assay [2] is below 30%. The inhibition in vivo at 20 mg/kg in assay [3] is below 25%.

For the origin of these results see ChEMBL document CHEMBL3228026, “Inhibition of gastric acid secretion by 1,8-naphthyridin-2(1H)-ones” (J Med Chem, 1979).
